# Among all 190,000 compounds or so, about 1,800 (0.95%) were called active. The sample as a whole holds a higher share of actives than the screen did. Unmarked numbers belong to inactive results.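 Rule for the calls: active = activation above the screen-wide mean of compound activation plus 3 SD (cut at about 130% in these data); inactive = the rest.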
# Experiment: enhancers of STAT3 transcriptional signaling – U3A cells, luciferase, luminescence, MLSCN library, primary screen (AID 871);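 note: 0% = background luminescence of wells with medium and substrate only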
# Details: IL-6 STAT3-luciferase reporter, at 5.6 µM, hits give high values, 100% = signal with IL-6 EC80 alone
# How it was run: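 Material: STAT3-luciferase reporter U3A cells. Controls: IL-6-treated wells, 100% activation. Read-out: % activation versus median of IL-6-stimulated wells. Probe or stimulus: IL-6 stimulus at 33 ng/mL final. Timing: compound 1 h, then IL-6 6 h at 37 °C. Signal: reporter luminescence signal.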
row,SMILES,activation (% of control)
1,C=CCn1c(-c2ccc3[nH]c(C)c(C)c3c2)n[nH]c1=S,80.2%
2,Cc1ccc(C(C)(C)C)c(OCCCCN2CCCC2)c1,95.5%
3,CC1CCc2sc(C(=O)N/N=C/C3CCCCC3)cc2C1 (stereo not drawn),103%
4,COc1ccc(/C=C(\NC(=O)c2ccc(OCC(C)C)cc2)C(=O)OCc2ccco2)cc1,111%
5,CCn1c(SCC(=O)Nc2ccc(S(=O)(=O)Nc3onc(C)c3C)cc2)nnc1-c1ccccc1,98.7%
6,CCOC(=O)C1CCN(c2ncnc3c2oc2ccc(Br)cc23)CC1,141% (active)
7,O=C(CSc1nc2ccccc2[nH]1)N/N=C/C=C\c1ccccc1[N+](=O)[O-],96.6%
8,O=C(NCC1CCN(Cc2ccccc2Cl)CC1)Nc1cccc(Cl)c1,102%
9,Cc1cccc(C(=O)Nc2nnc(Cc3c[nH]c4ccccc34)s2)c1,157% (active)
10,O=C(COC(=O)c1ccccc1)Nc1cccc(S(=O)(=O)N2CCOCC2)c1,101%
11,COc1ccc(/C=N/n2c(C)cc(C)cc2=O)cc1,83.5%
12,Cc1nc(N=C(N)N)nc2c(C)cccc12,168% (active)
13,CC(C)CNC(=O)/C=C/C(=O)O,103%
14,COc1cc(OC)cc(C(=O)N[C@H](C(=O)Nc2nc3ccccc3[nH]2)C(C)C)c1,148% (active)
15,CC1(C)C=C2[C@H]3CC[C@@H]4[C@@]5(C)CCC(=O)C(C)(C)[C@@H]5CC[C@@]4(C)[C@]3(C)CC[C@@]2(C(=O)O)CC1,99.9%
16,CCOc1ccc(C2c3[nH]c4ccccc4c3CCN2Cc2cn(CC)nc2C)cc1 (stereo not drawn),140% (active)
17,CC(C)NC(=O)C(=O)NCCCOC(C)C,101%
18,COc1ccc([N+](=O)[O-])cc1C1NN=C(c2cccc3ccccc23)S1 (stereo not drawn),139% (active)
19,Cc1noc(/C=C/c2ccco2)c1S(=O)(=O)N1CCC(C(=O)N2CCc3ccccc32)CC1,104%
20,Cc1c(C(=O)Nc2cccc(Cl)c2)cn2c(nc3ccccc32)c1C#N,94.7%
21,O=C(c1ccc2ccccc2n1)N1CCN(c2ccccc2Cl)CC1,135% (active)
22,COc1ccc2nc(/N=C(\N)NC(=O)Nc3ccccc3)nc(C)c2c1,100%
23,CCN(CC)CCN(C(=O)c1ccc(N2C(=O)CCC2=O)cc1)c1nc2cc3c(cc2s1)OCO3,107%
24,Cc1ccccc1NC(=O)CNc1ccccc1N1CCCCC1,101%
25,O=C(O)CSCc1nc2ccccc2s1,144% (active)

row,SMILES,activation (% of control)
1,NC(=O)CSc1c[nH]c2ccccc12,143% (active)
2,Cc1ccc(-c2csc(NNC(=O)c3ccccc3)n2)cc1,101%
3,O=C1c2ccccc2NC(c2ccccc2O)N1NS(=O)(=O)c1ccccc1 (stereo not drawn),101%
4,CC(C(=O)N=Nc1c(O)n(C)c2ccc(Br)cc12)n1cnc2ccccc2c1=O (stereo not drawn),121%
5,O=C(NCC1CCCO1)/C(=C/c1ccc(Cl)cc1)NC(=O)c1ccccc1 (stereo not drawn),88.2%
6,NS(=O)(=O)c1cccc(NC(=O)CN2CCCc3ccccc32)c1,106%
7,O=C(O)CCCCc1nc2ccccc2s1,94.9%
8,Cn1c(=NC(=O)c2cnccn2)sc2ccccc21,83.8%
9,Cc1ccc2c(Cl)c(C(=O)Nc3nn[nH]n3)sc2c1,96%
10,Cc1cc(=O)n2[nH]c(-c3sccc3-n3c(C)ccc3C)cc2n1,118%
11,COc1cc(NS(=O)(=O)c2ccc(N=Cc3c(C)[nH]n(-c4ccccc4)c3=O)cc2)nc(OC)n1,111%
12,c1ccc(-c2cn3cccnc3n2)cc1,91.9%
13,COc1ccc(CC(=O)Nc2ccccc2NC(=O)c2ccco2)cc1OC,100%
14,COC(=O)c1[nH]c2cccc(C)c2c1NC(=O)CN1CCCc2ccccc21,140% (active)
15,NC1=NC(=O)C(Cc2cccc(Cl)c2Cl)S1 (stereo not drawn),98.2%
16,CCCCCC1CCC(c2nnc(SCC(C)=O)o2)CC1 (stereo not drawn),101%
17,N#CCSc1nn(-c2ccc(F)cc2)c(=S)s1,103%
18,Cc1ccc(-n2c(SCC(=O)N/N=C/C=C/c3ccccc3[N+](=O)[O-])nc3ccccc3c2=O)cc1,97.7%
19,Cc1c(CCO)c(=O)[nH]n1C(=O)c1c(F)cccc1F,134% (active)
20,C/C(=N/NC(=O)c1ccc(NC(=O)c2ccc(F)cc2)cc1)c1ccccc1,85.3%
21,O=C(O)CS/C(=C\c1ccc(F)cc1)c1nc2ccccc2s1,136% (active)
22,Cc1cccc(N2CCN(c3ccc(NC(=O)/C=C\C(=O)O)cc3)CC2)c1,100%
23,COc1ccc(COC(=O)N/N=C(\C)CC(=O)Nc2ccc(Cl)cc2)cc1,101%
24,N#Cc1ccc(C(=O)Nc2cccc3cccnc23)c(F)c1,87.4%
25,COCCCNC(=O)C1CCC(CNS(=O)(=O)c2ccc(OC)cc2)CC1 (stereo not drawn),99.2%

row,SMILES,activation (% of control)
1,CC1(C)CC(=O)CC2(C1)NCC(c1ccccc1Cl)c1c2[nH]c2ccccc12 (stereo not drawn),105%
2,C/C(=N\NC(=O)CCn1nc(C)cc1C)C(C)(C)C,95.6%
3,CN(C)/C(=N\OC(=O)c1ccccc1)c1nonc1N,97.7%
4,CCCCn1c(=O)c(CCC(=O)OCC(=O)Nc2ccc(C)c(Cl)c2)nc2ccccc21,100%
5,CC1CCC2(CC1)NC(=O)N(Cc1nnc(-c3cccs3)o1)C2=O (stereo not drawn),96.4%
6,COc1ccc(OC)c(S(=O)(=O)Nc2ccccc2F)c1,96.8%
7,COc1cc(-c2nnn(CC(=O)NCc3ccccc3)n2)cc(OC)c1OC,99.5%
8,Cc1nc2ccccc2cc1O,163% (active)
9,Cn1nc(-c2ccc(Cl)cc2)c2cc(C(=O)NCc3ccco3)sc21,158% (active)
10,CN1C(=O)/C(=C\c2cc(Br)cs2)c2ccccc21,178% (active)
11,Cc1cccc2c(=O)n3c(nc12)CCCCC3,102%
12,CSc1ccccc1C(=O)NCc1ccccc1,108%
13,COc1ccccc1-c1nnc(NC(=O)c2cccc(N3C(=O)CCC3=O)c2)o1,116%
14,CSc1ncccc1C(=O)Nc1nc2ccc(F)cc2s1,90.7%
15,COc1ccc(C2C(C(C)=O)=C(O)C(=O)N2Cc2cccnc2)cc1 (stereo not drawn),100%
16,C=CCn1c(-c2ccccc2OCC)n[nH]c1=S,158% (active)
17,COc1ccc(Cc2nnc(NC(=O)c3cc(OC)c(OC)c(OC)c3)s2)cc1OC,91.5%
18,Cc1cccc(NC(=S)Nc2ccc(Cl)c(Cl)c2)c1,92.4%
19,CNc1nc(Nc2ccc(C)c(Cl)c2)nc(N)c1[N+](=O)[O-],132%
20,CN1CCN(c2ccc(S(=O)(=O)Nc3ccccc3)cc2[N+](=O)[O-])CC1,79.1%
21,Cc1cccnc1NC(=O)CSc1nnc(COc2ccc(C(C)C)cc2)n1C,98.9%
22,CCc1ccccc1NC(=O)CN(C)C(=O)COc1ccc(C)nc1[N+](=O)[O-],104%
23,Cc1c(N=Nc2ccc(N(C)C)cc2)c(=O)n(-c2ccccc2)n1C,115%
24,Cc1ccc(-n2cnc3ncnc(-c4ccccc4)c32)cc1,94.7%
25,CN1CCN(c2ccc([N+](=O)[O-])c(Sc3nc4ccccc4[nH]3)c2)CC1,137% (active)

row,SMILES,activation (% of control)
1,CCOC(=O)C1CCN(c2ncnc3c2c(-c2ccccc2)cn3-c2ccc(C)cc2)CC1,102%
2,O=C(CN1C(=O)CC(c2ccccc2)S(=O)(=O)c2ccccc21)NC1CCCC1 (stereo not drawn),101%
3,COc1cccc2sc(NNC(=O)c3nc4ccccc4s3)nc12,120%
4,COc1ccc(C(=O)ON=C2c3ccccc3-c3ccccc32)cc1OC,107%
5,CCOc1ccc(NS(=O)(=O)c2cc(C)c(C)cc2C)cc1,102%
6,CCCCCCCCc1c(O)nc(-n2[nH]c(C)c(CCO)c2=O)[nH]c1=O,102%
7,COc1ccc(NC(=O)CC2C(=O)OCC3CCCCN32)cc1Cl (stereo not drawn),102%
8,CCOc1ccc(NC(=S)N2CCC(N(C)CC3CCCO3)CC2)cc1 (stereo not drawn),102%
9,O=Cc1ccc(OCc2cn3ccccc3n2)cc1,101%
10,Cc1ccc(O)c(CNc2nc3ccccc3n2C)c1,102%
11,C=C(C)Cn1c(SCC(=O)NCc2ccco2)nc2sc3c(c2c1=O)CCC3,104%
12,O=C(CSc1nn(-c2ccc(F)cc2)c(=S)s1)NC1CCS(=O)(=O)C1 (stereo not drawn),98.1%
13,Cc1ccc(NC(=O)c2cc([N+](=O)[O-])ccc2Cl)c(O)c1,138% (active)
14,O=C(CCNC(=O)c1ccc([N+](=O)[O-])cc1)Nc1ccccc1N1CCOCC1,104%
15,Cc1ccc2c(c1)c1ncn(CCC3=CCCCC3)c(=O)c1n2C,104%
16,CCOC(=O)N1CCN(CC(=O)Nc2cc(C)nn2-c2nc3ccccc3s2)CC1,162% (active)
17,COc1cccc(NC(=S)NCc2ccccn2)c1,106%
18,O=C(COC(=O)c1ccncc1)c1ccccc1,97.1%
19,Cc1nc(NC(=O)c2cccc(Cl)c2)sc1-c1csc(Nc2cccc(Cl)c2)n1,117%
20,COc1cc(NC(=S)NCc2ccco2)c(OC)cc1Cl,95.6%
21,CCc1c(C)nc2c(OC)cccc2c1Cl,101%
22,Cc1cccc(CSc2nc3c(c(=O)n2C)SCC3)c1,78.4%
23,CC(C)OCCCNc1ncnc2c1[nH]c1ccc(F)cc12,36.3%

# From PubChem BioAssay AID871 (The Scripps Research Institute Molecular Screening Center, 2007)
